Bioassay records: PubChem BioAssay, several laboratories
NPY1 pot ag – human NPY-Y1 potentiation or agonism, primary screen. P25929. NPY-Y1 expressing cells, potentiator/agonist activation. activation, % at 3.6 µM. hit rate 0.37% among 220,000. AID 1304; in the data active means activation above about 33%, passing the limit was not always enough;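 further: cells stimulated with NPY at EC10 then isoproterenol at EC100; 0% = low agonist plus stimulus and 100% = saturating agonist plus stimulus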
Target sequence (P25929 whole entry, looked up): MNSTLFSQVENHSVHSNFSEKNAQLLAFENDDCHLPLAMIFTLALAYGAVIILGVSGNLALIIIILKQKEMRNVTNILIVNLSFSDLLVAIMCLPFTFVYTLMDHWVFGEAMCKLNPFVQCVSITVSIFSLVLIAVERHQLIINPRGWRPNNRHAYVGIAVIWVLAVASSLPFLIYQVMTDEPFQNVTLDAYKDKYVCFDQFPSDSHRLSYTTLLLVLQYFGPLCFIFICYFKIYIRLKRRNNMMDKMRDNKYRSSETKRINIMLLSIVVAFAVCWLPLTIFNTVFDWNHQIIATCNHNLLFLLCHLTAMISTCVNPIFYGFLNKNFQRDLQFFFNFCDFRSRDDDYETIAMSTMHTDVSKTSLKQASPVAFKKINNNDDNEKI
Ins promoter up – MIN6 insulin promoter up-regulation. hit rate 0.3% among 190,000. z-score at 5 µM. MIN6 insulin promoter-GFP reporter, high-content imaging; hits give high values;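 active means z-score above 3 at 5 µM with at least 500 cells counted in the well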
INS promoter inh – TRM-6 insulin promoter activity inhibition; TRM-6 cells, insulin promoter-eGFP reporter, imaging; reporter expression induced with tamoxifen; inhibition, % at 2 µM; hit rate 0.9% among 130,000; AID 1273;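 active means inhibition above the mean plus 3 SD, with well images judged a real hit on visual review, cut at about 60% in these data, passing the limit was not always enough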
NPY Y1 blocker – antagonists of human neuropeptide Y receptor Y1 | inhibition, % at 3.6 µM | hit rate 1% among 200,000 | HEK293-CNG Y1 cells, membrane potential fluorescence; NPY at EC95, then isoproterenol | P25929;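 active means inhibition above the campaign mean inhibition of all tested compounds plus 3 SD, cut at about 20% in these data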;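 further: 0% = DMSO wells given NPY plus isoproterenol and 100% = isoproterenol alone without NPY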
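Assay system: HEK293 cells with Y1 receptor plus CNG channel | Probe or stimulus: NPY (25 nM), isoproterenol (1 µM), Ro 20-1724 (25 µM) | Timing: Compound incubation 1 h at room temperature, readout 45 min post-stimulation | Measured by: Membrane-potential fluorescent dye readout | Benchmarks: High control isoproterenol alone, low control NPY with isoproterenol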
NPY-Y2 antag – NPY-Y2 (human) receptor antagonism. inhibition, % at 2.7 µM. hit rate 0.99% among 140,000. NPY-Y2 expressing cells, antagonist mode; in the data active means inhibition above about 17%;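 further: 0% = vehicle with agonist challenge and 100% = reference antagonist with challenge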
NPY-Y2 PAM-ag – potentiators or agonists of human neuropeptide Y receptor Y2; hit rate 0.45% among 220,000; activation, % at 3.6 µM; AID 1359; cells expressing NPY-Y2, potentiator/agonist read-out; P49146; in the data active means activation above about 27%;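 further: cells stimulated with NPY near EC25 plus isoproterenol at EC100; 0% = vehicle plus submaximal agonist and 100% = vehicle plus saturating agonist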
* marks the source's active call; other numbers are inactive results; . = no result shown. Hits are enriched below; roughly 2.5% of the tested compounds scored in any of these assays.

SMILES	NPY1 pot ag	Ins promoter up	INS promoter inh	NPY Y1 blocker	NPY-Y2 antag	NPY-Y2 PAM-ag
CCN(CC)S(=O)(=O)c1cccc(-c2nnc(SCCOc3ccc(Cl)cc3)o2)c1	-57	-1.3	.	32*	29*	-2
Cc1cc(C)c(-c2c(O)c3cnn(-c4ccccc4)c3[nH]c2=O)c(C)c1	12	0.47	67*	1	1	7
Cc1ccc(CNC(=O)/C=C/c2c(Cl)cccc2Cl)cc1	-9	0.5	5	-4	2	0
CC12CCC(C(=O)N(CSC(=S)N/N=C\c3ccccc3)C1=O)C2(C)C (configuration not stated)	1	.	76*	-7	-2	12
CCOC(=O)CNC(c1ccccc1)c1cc(Br)ccc1NC(=O)OCC (configuration not stated)	-24	.	-52	19	8	-23
COc1ccc2nc(NC(=O)c3cccc(S(=O)(=O)N4CCOCC4)c3)sc2c1	-3	-0.9	74*	-3	0	-25
COCCNc1c2c(nc3c(-c4ccccc4)c(C)nn13)CCCC2	4	.	61	4	-4	6
O=C(CC12CC3CC(CC(C3)C1)C2)Nc1ccccc1N1CCOCC1	0	0.37	-19	16	.	-4
O=C(COc1ccccc1/C=C1\SC(=O)NC1=O)Nc1ccccc1	-2	-0.17	82*	7	.	-21
O=C(COc1ccccc1)Nc1ccc(OC(F)(F)C(F)F)c(NC(=O)COc2ccccc2)c1	-56	.	.	25*	34*	-1
CCc1ccc(Nc2nnc(SCC(=O)NCCN3C(=O)CSC3=O)s2)cc1	-10	0.76	.	-6	0	3
CC12CC(NC(=O)N1c1cccc(C(=O)N3CCN(c4ccccn4)CC3)c1)c1ccccc1O2 (configuration not stated)	0	-0.55	-14	-1	8	0
Cc1cc(C(=O)CCl)c(C)n1-c1cccc([N+](=O)[O-])c1	-15	0.07	.	-1	.	8
Cc1c(NC(=O)c2cnn3cccnc23)c(=O)n(-c2ccccc2)n1C	-9	-0.6	75*	-2	1	3
CN(C)CCn1c(C(=O)Nc2ccccc2)cc2ccccc21	-67	-0.62	.	38*	20*	-36
Nc1nc(Nc2ccccc2)nc2ccccc12	73*	-0.11	6	-9	5	68*
COc1cc(C(=O)NCc2nnc(SCC(=O)Nc3ccc4c(c3)OCO4)o2)cc(OC)c1OC	-4	-0.1	0	4	.	-7
Cc1ccc2c(CSc3nc4ccccc4c(=O)n3CCCO)cc(=O)oc2c1C	-28	0.35	14	31*	28*	-22
Cc1ccc(OCCN2CCN(c3ncnc4sc(C)c(C)c34)CC2)cc1	-68	.	.	9	13	5
COc1ccc(CN(C(=O)Cc2cccs2)C(C(=O)NC2CCCC2)c2ccncc2)cc1 (configuration not stated)	15	.	0	-1	0	0
Cc1ccc([N+](=O)[O-])c(OCC(O)CNC(C)(C)C)c1 (configuration not stated)	113*	0.92	.	.	.	105*
CC(C)Nc1ccc(Nc2ccnc3cc4ccccc4cc23)cc1	81*	-2.6	.	.	.	75*
Cc1c(C(c2ccc([N+](=O)[O-])cc2)c2c(C)n(C)n(-c3ccccc3)c2=O)c(=O)n(-c2ccccc2)n1C	-6	4.1*	.	-1	-1	-6
CCCCC(=O)Nc1ccc2c(c1)nc1n2CCSC1	13	3.2*	.	5	-2	-11
Cc1ccccc1SCc1noc(C(=O)NC(C)C)c1C(=O)O	7	3*	-51	10	2	-21
SMILES	NPY1 pot ag	Ins promoter up	INS promoter inh	NPY Y1 blocker	NPY-Y2 antag	NPY-Y2 PAM-ag
O=C(CN1C(=O)c2ccccc2C1=O)N1CCN(C2c3ccccc3-c3ccccc32)CC1	-4	0.43	-14	-1	1	1
Cc1ccccc1NC(=O)Cc1nnc(N)s1	12	-0.62	.	.	.	-12
COc1ccc(CNC(=O)COC(=O)/C=C/c2cccc(Br)c2)cc1	-5	0.66	.	3	.	3
CNC(=O)c1cc(C)c(-c2ccccc2)s1	8	-0.12	89*	-5	0	-3
Nc1c(-c2ccccc2)cnn1-c1cccc(C(F)(F)F)c1	8	0.55	14	-4	2	6
COc1ccc(NC(=S)N(CCc2c(C)[nH]c3ccc(C)cc23)Cc2cccs2)cc1	1	-0.68	5	1	0	-4
O=C(CNCC1(N2CCOCC2)CCCCC1)Nc1ccc(Cl)cc1	1	-0.18	.	2	.	10
COc1ccc(C(=O)CSc2nnc3n2CCCN3C(=O)Nc2ccccc2)cc1	5	-0.52	.	.	.	-9
N#C/C(=C/c1ccc(Sc2nc3ccccc3[nH]2)o1)c1cccc(F)c1	-12	2.1	72*	3	6	20
CC(C)N1CCC(N2CCN(Cc3cc4c(cc3Cl)OCO4)CC2CCO)CC1 (configuration not stated)	-3	-0.49	-61	6	.	-13
CCN1/C(=C2\OC(=S)N(C)C2=O)C=Cc2ccccc21	5	.	.	-4	.	-6
O=C(CSc1nc2c(sc3ccccc32)c(=O)n1-c1ccccc1)NCc1ccco1	-7	-0.33	73*	10	3	4
COC(=O)c1sccc1NC(=S)N1CC(C)CC(C)C1 (configuration not stated)	-18	0.92	.	12	10	1
CCCn1c(=O)n(N)c2ccccc21	20	0.25	-27	7	6	12
Cc1c(C(=O)Nc2ccc(F)cc2)oc2ccc(S(=O)(=O)N3CC(C)CC(C)C3)cc12 (configuration not stated)	4	-0.94	71*	2	2	6
CC(C)C(NC(=O)c1ccc(C(C)(C)C)cc1)C(=O)Nc1cccc(S(N)(=O)=O)c1 (configuration not stated)	43*	1.8	33	-6	.	37*
Cc1cc(NCCCCO)n2c(nc3ccccc32)c1C#N	-23	-0.25	-105	2	3	-2
CN(C)C(C)(C)C#CCCCCC#CC(C)(C)N(C)C	-9	.	71*	6	1	1
N=c1n(CCN2CCOCC2)c2ccccc2n1CC(=O)c1ccc(Cl)c(Cl)c1	-5	0.43	.	16	7	-5
N=c1c2ccccc2nnn1-c1ccc(C(F)(F)F)cc1	-13	-0.34	.	0	.	-4
CCOC(=O)C(CCCCCCC(NC(C)=O)(C(=O)OCC)C(=O)OCC)(NC(C)=O)C(=O)OCC	3	2.3	.	.	.	-12
COc1cccc(/C=N/NC(=O)c2oc3nc(-c4ccccc4)cc(-c4ccco4)c3c2N)c1	-1	.	.	.	.	-2
